{"source": "ChEMBL document CHEMBL3286393", "about": "(J Med Chem, 2014)", "key": {"[1]": {"target": "T1, Polyunsaturated fatty acid lipoxygenase ALOX12 (Homo sapiens, UniProt P18054)", "T1 sequence (P18054 whole entry)": "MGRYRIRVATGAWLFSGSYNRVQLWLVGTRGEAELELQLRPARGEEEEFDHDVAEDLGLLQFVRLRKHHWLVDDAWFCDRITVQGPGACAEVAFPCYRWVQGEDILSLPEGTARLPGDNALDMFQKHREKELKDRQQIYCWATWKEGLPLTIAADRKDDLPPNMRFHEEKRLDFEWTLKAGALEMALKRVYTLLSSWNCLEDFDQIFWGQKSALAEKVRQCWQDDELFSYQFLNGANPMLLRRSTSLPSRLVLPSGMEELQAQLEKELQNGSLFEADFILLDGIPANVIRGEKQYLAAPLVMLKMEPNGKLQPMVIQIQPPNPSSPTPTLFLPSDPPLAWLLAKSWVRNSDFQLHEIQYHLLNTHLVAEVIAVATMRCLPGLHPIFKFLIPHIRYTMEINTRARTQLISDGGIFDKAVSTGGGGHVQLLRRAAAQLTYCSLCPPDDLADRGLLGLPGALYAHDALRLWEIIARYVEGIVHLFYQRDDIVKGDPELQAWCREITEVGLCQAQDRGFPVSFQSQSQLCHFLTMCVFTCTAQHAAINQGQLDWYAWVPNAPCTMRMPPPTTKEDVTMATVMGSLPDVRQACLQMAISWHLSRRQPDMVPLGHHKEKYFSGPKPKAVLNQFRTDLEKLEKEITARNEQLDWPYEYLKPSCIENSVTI", "test": "Inhibition of 12-LO in human neutrophils"}, "[2]": {"target": "T2, Polyunsaturated fatty acid 5-lipoxygenase (Homo sapiens) (UniProt P09917)", "T2 sequence (whole entry)": "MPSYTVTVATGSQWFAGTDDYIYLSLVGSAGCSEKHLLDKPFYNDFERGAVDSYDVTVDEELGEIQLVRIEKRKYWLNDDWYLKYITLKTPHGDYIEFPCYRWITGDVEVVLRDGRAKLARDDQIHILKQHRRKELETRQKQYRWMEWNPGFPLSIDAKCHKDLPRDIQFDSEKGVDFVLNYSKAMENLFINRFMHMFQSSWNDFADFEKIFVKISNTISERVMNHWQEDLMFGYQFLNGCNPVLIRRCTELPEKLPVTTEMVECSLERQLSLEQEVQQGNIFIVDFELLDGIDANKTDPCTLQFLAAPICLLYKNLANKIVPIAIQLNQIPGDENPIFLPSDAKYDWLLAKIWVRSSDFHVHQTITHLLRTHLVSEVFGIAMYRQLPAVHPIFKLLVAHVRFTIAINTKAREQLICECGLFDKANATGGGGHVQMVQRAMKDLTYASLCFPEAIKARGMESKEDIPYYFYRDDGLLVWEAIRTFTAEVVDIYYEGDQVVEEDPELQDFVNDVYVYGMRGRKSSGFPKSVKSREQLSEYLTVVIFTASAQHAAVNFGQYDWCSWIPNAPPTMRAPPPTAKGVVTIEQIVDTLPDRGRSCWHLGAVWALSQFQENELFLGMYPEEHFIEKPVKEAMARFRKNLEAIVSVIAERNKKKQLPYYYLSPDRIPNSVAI", "test": "Inhibition of 5-LO in human neutrophils using arachidonic acid as substrate assessed as residual activity preincubated at 10 uM for 15 mins measured after 10 mins by HPLC analysis relative to control", "procedure,_shortened": "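Fresh human neutrophils, 1 × 10⁷/mL in PBS pH 7.4 with 1 mM CaCl2 and 1 mg/mL glucose, preincubated 15 min at 37 °C. Stimulated with 2.5 μM A23187 plus 20 μM arachidonic acid for 10 min at 37 °C; methanol stop. LTB4, its all-trans isomers and 5-H(P)ETE by HPLC.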"}, "Mus musculus [3]": {"tested_on": "Mus musculus", "test": "Antiinflammatory activity in zymosan-induced peritonitis CD1 mouse model assessed as suppression of LTC4 level at 10 mg/kg, ip administered 30 mins before challenge measured 30 mins post zymosan challenge relative to control", "format": "functional", "details": "route intraperitoneal", "procedure,_shortened": "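Male CD-1 mice (33−39 g, 8−9 weeks; n = 5−11 per group) dosed ip in 0.5 mL 0.9% saline with 2% DMSO 30 min before ip zymosan (0.5 mL of 2 mg/mL in saline). Killed by CO2 30 min after zymosan, peritoneum lavaged with 3 mL cold PBS pH 7.4. Cysteinyl-LTs in exudate supernatant by enzyme immunoassay; % inhibition vs vehicle.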"}, "[4]": {"target": "T3, Prostaglandin G/H synthase 2 (Homo sapiens, UniProt P35354)", "T3 sequence (P35354 whole entry)": "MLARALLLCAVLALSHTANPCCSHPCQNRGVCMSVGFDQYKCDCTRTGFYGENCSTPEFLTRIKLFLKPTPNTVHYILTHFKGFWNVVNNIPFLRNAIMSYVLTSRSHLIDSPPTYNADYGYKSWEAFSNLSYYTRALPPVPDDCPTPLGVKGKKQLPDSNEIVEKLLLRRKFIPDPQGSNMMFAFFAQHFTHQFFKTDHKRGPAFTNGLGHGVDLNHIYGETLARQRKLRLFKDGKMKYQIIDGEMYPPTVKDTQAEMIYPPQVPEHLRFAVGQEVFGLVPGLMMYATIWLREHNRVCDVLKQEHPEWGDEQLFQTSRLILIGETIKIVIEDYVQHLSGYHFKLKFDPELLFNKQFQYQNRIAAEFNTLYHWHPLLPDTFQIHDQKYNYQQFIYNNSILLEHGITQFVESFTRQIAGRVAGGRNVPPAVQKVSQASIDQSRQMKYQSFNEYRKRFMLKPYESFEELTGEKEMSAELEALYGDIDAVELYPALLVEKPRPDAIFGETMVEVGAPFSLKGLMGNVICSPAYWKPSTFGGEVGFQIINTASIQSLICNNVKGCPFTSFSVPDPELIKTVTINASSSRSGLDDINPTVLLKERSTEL", "test": "Inhibition of COX2-mediated PGF2alpha formation in LPS-stimulated human monocytes preincubated for 15 mins before arachidonic acid substrate addition measured after 30 mins by UPLC-MS/MS analysis", "format": "cell-based"}, "Mus musculus [5]": {"tested_on": "Mus musculus", "test": "Antiinflammatory activity in zymosan-induced peritonitis CD1 mouse model assessed as suppression of neutrophil infiltration at 10 mg/kg, ip administered 30 mins before challenge measured 4 hrs post zymosan challenge relative to control", "format": "functional", "details": "route intraperitoneal", "procedure,_shortened": "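Zymosan peritonitis in male CD-1 mice (n = 5−11): ip dose in 2% DMSO/saline 30 min before ip zymosan. Peritoneal lavage with 3 mL cold PBS at 4 h. Exudate cells counted by light microscopy in a Burker chamber after trypan blue staining; % inhibition vs vehicle.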"}, "Mus musculus [6]": {"tested_on": "Mus musculus", "test": "Antiinflammatory activity in zymosan-induced peritonitis CD1 mouse model assessed as suppression of MPO activity at 10 mg/kg, ip administered 30 mins before challenge measured 4 hrs post zymosan challenge relative to control", "format": "functional", "details": "route intraperitoneal", "procedure,_shortened": "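In male CD-1 mice (n = 5−11 per group), dose was given ip in 2% DMSO/saline 30 min before ip zymosan (2 mg/mL, 0.5 mL). Lavage 4 h later. Pelleted exudate cells disrupted; supernatant mixed with 0.167 mg/mL o-dianisidine and 0.0005% H2O2 in PBS, read kinetically by absorbance. U/mL from human neutrophil MPO calibration; % inhibition vs vehicle.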"}, "Mus musculus [7]": {"tested_on": "Mus musculus", "test": "Antiinflammatory activity in zymosan-induced peritonitis CD1 mouse model assessed as suppression of LTB4 level at 10 mg/kg, ip administered 30 mins before challenge measured 4 hrs post zymosan challenge relative to control"}}, "data": [{"smiles": "COc1cc(/C=C/c2cc(-c3ccc(O)c(OC)c3)[nH]n2)ccc1O", "values": [{"measurement": "IC50", "setting": "[1]", "result": 7.7, "unit": "µM"}]}, {"smiles": "COc1cc(/C=C/C(=O)CC(=O)/C=C/c2cc(CC=C(C)C)c(O)c(OC)c2)cc(CC=C(C)C)c1O", "values": [{"measurement": "Activity", "setting": "[2]", "result": 74.3, "unit": "%"}]}, {"smiles": "COc1cc(/C=C/c2cc(/C=C/c3ccc(O)c(OC)c3)[nH]n2)ccc1O", "note": "[CURCUMIN PYRAZOLE]", "values": [{"measurement": "IC50", "setting": "[1]", "result": 7.3, "unit": "µM"}]}, {"smiles": "COc1cc(/C=C/c2cc(/C=C/c3cc(CC=C(C)C)c(O)c(OC)c3)[nH]n2)cc(CC=C(C)C)c1O", "values": [{"measurement": "inhibition in vivo at 10 mg/kg", "setting": "Mus musculus [3]", "result": 92, "unit": "%"}, {"measurement": "IC50", "setting": "[4]", "result": "> 10", "unit": "µM"}, {"measurement": "inhibition in vivo at 10 mg/kg", "setting": "Mus musculus [5]", "result": 75, "unit": "%"}, {"measurement": "inhibition in vivo at 10 mg/kg", "setting": "Mus musculus [6]", "result": 39, "unit": "%"}, {"measurement": "inhibition in vivo at 10 mg/kg", "setting": "Mus musculus [7]", "result": 61, "unit": "%"}]}, {"smiles": "COc1cc(CCC(=O)CC(=O)CCc2ccc(O)c(OC)c2)ccc1O", "note": "[TETRAHYDROCURCUMIN]", "values": [{"measurement": "Activity", "setting": "[2]", "result": 70.1, "unit": "%"}]}]}
